Only some compounds are listed: those with a hit (about 4% of all), similar ones and a draw of the others.
TAAR1 antag = human TAAR1 antagonism; Q96RJ0; CHO RD-HGA16 TAAR1, Fluo-8 calcium fluorescence, antagonist; inhibition, % at 3 µM; 360,000 compounds, 1.5% hits; AID 624466;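 active means inhibition above a per-plate cutoff, the mean inhibition of test compounds on that plate plus 3 SD, cut at about 49% in these data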;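 further: 0% = DMSO plus EC80 beta-PEA response and 100% = DMSO alone without agonist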
Target sequence (Q96RJ0 whole entry, looked up): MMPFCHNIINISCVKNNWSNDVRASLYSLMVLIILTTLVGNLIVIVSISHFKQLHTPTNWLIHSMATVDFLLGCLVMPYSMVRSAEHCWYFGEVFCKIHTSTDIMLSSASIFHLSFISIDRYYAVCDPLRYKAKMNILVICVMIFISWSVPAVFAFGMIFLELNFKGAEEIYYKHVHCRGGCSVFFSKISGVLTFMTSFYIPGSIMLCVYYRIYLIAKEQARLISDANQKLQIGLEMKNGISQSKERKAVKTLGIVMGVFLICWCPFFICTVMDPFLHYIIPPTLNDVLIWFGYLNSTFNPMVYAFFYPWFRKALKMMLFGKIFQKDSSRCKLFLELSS
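Test system – hTAAR1-expressing CHO RD-HGA16 cells, Gα16-coupled · Also added – β-PEA at EC80 concentration, post-compound challenge · Compound – 3 µM, single point · Incubation – dye loading 75 min at 37 °C, then 30 min room temperature · Measured by – Fluo-8 intracellular calcium dye fluorescence, real-time kinetic reads · Benchmarks – vehicle and agonist controls · Replicates – singlicate, one well per test compound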
OX1R antag-1 = human HCRTR1 antagonism; O43613; CHO/OX1R cells, Fluo-8 calcium fluorescence, orexin A; inhibition, % at 5 µM; 330,000 compounds, 0.43% hits; AID 434989;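 active means inhibition above its plate's threshold, mean inhibition of all tested compounds on the plate plus 3 SD, cut at about 37% in these data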;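 further: 0% = orexin A challenge wells and 100% = SB-334867-A antagonist wells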
Target sequence (O43613 whole entry, looked up): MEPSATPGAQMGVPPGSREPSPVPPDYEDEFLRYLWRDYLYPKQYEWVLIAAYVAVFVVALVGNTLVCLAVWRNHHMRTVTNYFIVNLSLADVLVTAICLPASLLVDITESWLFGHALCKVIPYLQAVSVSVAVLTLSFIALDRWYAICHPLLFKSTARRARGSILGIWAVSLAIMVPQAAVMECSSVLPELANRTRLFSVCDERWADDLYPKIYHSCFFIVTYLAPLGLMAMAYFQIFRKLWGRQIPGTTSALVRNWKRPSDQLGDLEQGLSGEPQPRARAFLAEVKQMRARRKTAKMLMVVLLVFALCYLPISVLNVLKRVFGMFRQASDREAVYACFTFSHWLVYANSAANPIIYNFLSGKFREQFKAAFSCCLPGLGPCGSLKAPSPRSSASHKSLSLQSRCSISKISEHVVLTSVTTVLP
CHO parental Ca = counter-screen for OX1R antagonists: effect in parental CHO cells | 330,000 compounds, 0.63% hits | inhibition, % at 5.6 µM | parental CHO-K1, ATP-induced calcium, Fluo-8 fluorescence;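 active means inhibition above that plate's mean sample inhibition plus 3 SD, cut at about 26% in these data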;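 further: 0% = ATP-challenged DMSO wells and 100% = DMSO wells without ATP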
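Assay system: untransfected parental CHO cell line. Also added: ATP agonist challenge. Dosing: one dose, 5.6 µM nominal. Measured by: Fluo-8 fluorescence. Read-out: % inhibition. Benchmarks: ATP wells versus no-ATP DMSO wells. Repeats: no replicates.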
TAAR1 ag = human TAAR1 agonism | Q96RJ0 | activation, % at 3 µM | CHO RD-HGA16 TAAR1, Fluo-8 calcium fluorescence; vehicle wells 0%, saturating PEA agonist 100% | 360,000 compounds, 0.99% hits;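 active means activation above the mean activation of all test compounds in the run plus 3 SD, cut at about 38% in these data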
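Test system: RD-HGA16 (CHO) cells co-expressing Gα16 and hTAAR1 / Benchmarks: DMSO vehicle as 0%, PEA at EC100 as 100% / Repeats: no replicates (n 1) / Measure: % activation from peak over basal fluorescence ratio, DMSO-to-PEA scaled / Timing: 17-24 h plating, Fluo-8 75 min 37 °C, 30 min RT / Technique: kinetic Fluo-8 calcium fluorescence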
OX1R antag-2 = antagonists of human orexin 1 receptor (OX1R). 330,000 compounds, 1.8% hits. inhibition, % at 6.6 µM. O43613. OX1R-expressing cells, FRET antagonist read-out; in the data active means inhibition mostly above about 38%, no sharp cut-off; inactive means mostly below about 40%;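 further: 0% = agonist challenge alone and 100% = reference antagonist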
An asterisk follows results filed as active; nt = not tested or not shown.

SMILES | TAAR1 antag | OX1R antag-1 | CHO parental Ca | TAAR1 ag | OX1R antag-2
O=C1CN(C(=O)COC(=O)c2ccc([N+](=O)[O-])o2)c2ccccc2N1 | -4.7 | -19.8 | -6.3 | 10.0 | 34.2*
CN(C)C=Nc1ccccc1C1C=NNC1=O (stereo not given) | nt | -5.2 | 0.0 | nt | 9.3
O=C(COc1ccccc1)Nc1ccc(CSc2ccccc2)cc1 | 50.8* | 15.6 | 20.8 | 7.3 | 28.3
Cc1nn(C)c(C)c1/C=N/N=C1\CCC2C3CCc4cc(O)ccc4C3CCC12C (stereo not given) | 62.8* | 19.7 | 27.5 | 13.6 | 29.1
Cc1ccc(-c2csc(N=C(N)N)n2)c(C)c1 | -29.0 | -10.9 | -3.5 | 37.8* | 5.6
CCOC(=O)C1=C(COC(=O)c2ccc([N+](=O)[O-])s2)NC(=O)NC1C (stereo not given) | -3.2 | -18.2 | 0.2 | 18.5 | 36.7*
COC(=O)C(=Cc1ccc(-c2ccsc2C(=O)OC)o1)C(=O)OC | -39.1 | -15.2 | -6.3 | 0.9 | 49.9*
Cc1ccc(NCC(=O)Nc2cccc(S(=O)(=O)N(C)C)c2)cc1S(=O)(=O)N1CCCCCC1 | 1.8 | 14.7 | 17.8 | 6.5 | 33.8
CC1CN(C(=O)COC(=O)CSc2ccc(C(N)=O)cc2[N+](=O)[O-])CC(C)O1 (stereo not given) | -7.6 | -2.6 | -17.4 | 2.2 | 72.7*
Nc1nc(Oc2ccc(F)cc2)c(Br)c(=O)[nH]1 | -2.1 | 0.8 | -2.5 | 1.9 | -3.4
Cc1nn(CC(=O)NCc2ccco2)c(C)c1[N+](=O)[O-] | -30.5 | -7.0 | 11.8 | 0.3 | 1.2
O=C(/C=C/c1cccs1)NC(=S)NNC(=O)Cc1cccs1 | 25.8 | -6.5 | -9.9 | 67.5* | 9.7
COc1ccc(C2/C=C\CN(S(=O)(=O)c3ccc(C)cc3)CC(=O)N2Cc2cccc(F)c2)cc1 (stereo not given) | -2.6 | 44.3 | -14.3 | 1.8 | 49.6*
N#CC1=C(N)Oc2cc(O)c(Cl)cc2C1c1cccnc1 (stereo not given) | -6.5 | nt | nt | 9.1 | nt
O=C(c1cc(-c2ccccc2)nc2ccccc12)N1CCCC1 | -15.7 | -17.9 | -9.9 | 3.9 | 2.9
COc1ccc(S(=O)(=O)CC(=O)c2cc3cc(Br)ccc3oc2=O)cc1 | 43.2 | 1.9 | -4.7 | 42.4* | 23.7
CC1(C)OC(=O)N(c2ccccc2)C12C=Cc1cc(Br)ccc1O2 (stereo not given) | 5.2 | -16.2 | 36.2* | 0.7 | 9.1
O=C(c1ccccc1)C12COc3ccccc3C1ON=C2c1ccccc1 (stereo not given) | -11.4 | nt | nt | 2.6 | nt
CC(=O)c1cccc(NC(=O)c2cc(=O)[nH]c3ccc(S(=O)(=O)N4CCOCC4)cc23)c1 | -18.4 | -9.9 | -3.5 | 0.6 | 1.4
Cc1[nH]c2ccc(C(=O)OC(C)C(=O)NCc3ccccc3)cc2c1C (stereo not given) | -17.1 | -21.9 | -26.7 | -2.6 | 28.1
COC(=O)c1c(-c2ccc(C)cc2)csc1NC(=O)Cc1ccc(OC)c(OC)c1 | 54.8* | nt | nt | 4.3 | nt
CC(C)c1ccccc1NC(=O)COC(=O)c1c2c(nc3ccccc13)CCN(Cc1ccccc1)C2 | 58.9* | -40.6 | -25.1 | 11.7 | 34.0
COc1ccc(/C=C(\C#N)C(=O)NCc2cccs2)cc1OC | -16.5 | -33.8 | -12.7 | -1.6 | 31.0
CCn1c2ccccc2c2nnc(SCCCn3c(=O)[nH]c4ccccc43)nc21 | nt | -29.5 | -34.2 | nt | 35.5*
O=C(NCCCN1CCN(CCCNC(=O)c2cc([N+](=O)[O-])ccc2Cl)CC1)c1cc([N+](=O)[O-])ccc1Cl | -12.3 | 3.2 | 1.4 | 1.0 | 71.9*
SMILES | TAAR1 antag | OX1R antag-1 | CHO parental Ca | TAAR1 ag | OX1R antag-2
CC(C)(C)N1CC(OC(N)=O)C1 | -15.0 | -11.0 | -8.3 | 3.1 | 20.0
O=C(COc1ccc(C(=O)c2ccc(F)cc2)cc1)Nc1cccc(S(=O)(=O)N2CCOCC2)c1 | 61.7* | 17.8 | 9.6 | 12.0 | 14.6
Cc1nc2ccc(C(=O)Nc3ccc(N(C)C)cc3)cc2s1 | 12.1 | 3.5 | -14.9 | 0.8 | 60.8*
O=C1Nc2ccc(Br)cc2/C1=C/C(=O)c1ccc2c(c1)OCO2 | 8.8 | 5.1 | 10.7 | -1.1 | 7.0
COc1cccc(N2C(=O)C(c3ccccc3)=C(c3nc4ccccc4s3)C2NC(C)=O)c1 (stereo not given) | 0.2 | -6.0 | -13.4 | 7.1 | 53.0*
CCn1c2ccccc2c2nnc(SCCN3CCCCC3)nc21 | -9.2 | -36.4 | -10.6 | -1.2 | 20.5
O=[N+]([O-])c1ccc2c(c1)S(=O)c1ccccc1-2 (stereo not given) | -20.5 | -5.6 | -28.1 | 0.9 | 75.0*
O=C(Nc1nc(-c2cc(F)ccc2F)cs1)C1=NN(c2ccccc2)C(=O)CC1 | 46.2 | -7.6 | -6.1 | 3.8 | 32.7
O=C(CSc1n[nH]c(-c2ccccc2)n1)NC1CCCCC1 | 3.0 | 0.0 | -16.1 | -0.1 | 28.3
CN(C)c1nc(OCCOC(=O)c2ccccc2)nc(N(C)C)n1 | 10.7 | -27.4 | -15.3 | 38.6* | 18.2
CCc1cccc(NS(=O)(=O)c2ccc3c(c2)NC(=O)C(C)S3)c1 (stereo not given) | 11.3 | 21.3 | 52.9* | 30.1 | 25.0
Cc1cc2oc(=O)cc(CN(C)Cc3ccccc3)c2cc1C(C)C | 25.3 | 12.1 | 30.7* | 7.5 | -0.4
Cc1cc(C)c2cc(C#N)c(N3CCCN(C(=O)c4cnccn4)CC3)nc2c1 | -10.6 | -13.1 | -11.1 | -3.9 | 50.8*
CN(CC(=O)Nc1cccc(F)c1)C(=O)CSc1nc2ccccc2s1 | -7.3 | -26.4 | -14.9 | 4.2 | 24.1
Nc1nonc1N/N=C\c1ccccc1 | -22.4 | -8.9 | 4.1 | 40.8* | 12.6
C/C(=N\NC(=O)c1nnn(-c2nonc2N)c1CSc1ccccc1)c1cccnc1 | -9.1 | -23.6 | -22.1 | 3.0 | 9.8
CCOC(=O)C1=C(COC(=O)/C=C/c2cccc(F)c2)NC(=O)NC1C (stereo not given) | 52.2* | 8.7 | -17.5 | 17.5 | 8.2
CCOc1ccc(NC(=S)Nc2ccc3nsnc3c2)cc1 | 9.7 | -12.1 | -12.2 | 9.9 | 113.3*
O=C(c1ccccc1)c1cccc[n+]1[O-] | -15.9 | 6.1 | -0.1 | 2.2 | -5.6
O=C1CN(C(=O)COC(=O)c2ccc([N+](=O)[O-])s2)c2ccccc2N1 | nt | -12.7 | -11.0 | nt | 45.0*
Cc1ccccc1/C=N/Nc1ccnc2cc(Cl)ccc12 | 5.5 | -13.6 | -6.6 | 23.8 | 14.6
Cc1cc(C(=O)O)ccc1NCc1cccnc1 | -1.7 | 5.2 | -17.0 | 0.4 | 22.3
Cc1cc(N2CCN(CC(C)(C)O)C[C@@H]2C)ccc1N1CCN(Cc2ccccc2)[C@H](C)C1 | 0.4 | nt | nt | -0.6 | nt
Cc1cccc(C)c1NC(=O)C(C1CC1)n1c(=O)c(-c2cc3ccccc3[nH]2)nc2ccccc21 (stereo not given) | -15.5 | nt | nt | 2.3 | nt

Compound activity from PubChem BioAssay.
